Results from ChEMBL document CHEMBL2434850, “Synthesis and antibacterial activity of novel modified 5-O-mycaminose 14-membered ketolides” (2013).
Converted amounts (≈) assume the structure as drawn.

Experiments:
Assay type in all cases: functional
Staphylococcus aureus [1] = test: Antibacterial activity against methicillin-sensitive Staphylococcus aureus 15 by broth microdilution method
Outline: (§1)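 Value is the minimum inhibitory concentration (MIC), determined by broth microdilution following CLSI recommendations. Strains ATCC 29213, 15 and 09-06 are methicillin-sensitive S. aureus; ATCC 12228 and 09-9 are methicillin-sensitive S. epidermidis.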

Staphylococcus aureus [2] = test: Antibacterial activity against methicillin-resistant Staphylococcus aureus 09-13 by broth microdilution method
Outline: (§2)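 MIC determined by broth microdilution following CLSI recommendations; strain is a methicillin-resistant S. aureus (MRSA).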

Staphylococcus aureus [3] = test: Antibacterial activity against methicillin-sensitive Staphylococcus aureus 09-6 by broth microdilution method; outline: as §1
[4] = tested on: Staphylococcus epidermidis; test: Antibacterial activity against methicillin-resistant Staphylococcus epidermidis 09-3 by broth microdilution method
[5] = tested on: Staphylococcus epidermidis; test: Antibacterial activity against methicillin-sensitive Staphylococcus epidermidis ATCC 12228 by broth microdilution method; outline: as §1
[6] = tested on: Staphylococcus epidermidis; test: Antibacterial activity against methicillin-sensitive Staphylococcus epidermidis 09-9 by broth microdilution method; outline: as §1
Staphylococcus aureus [7] = test: Antibacterial activity against methicillin-sensitive Staphylococcus aureus ATCC 29213 by broth microdilution method; outline: as §1
Staphylococcus aureus [8] = test: Antibacterial activity against methicillin-resistant Staphylococcus aureus ATCC 33591 by broth microdilution method; outline: as §2

SMILES	MIC (Staphylococcus aureus [1]) [µg/mL]	MIC (Staphylococcus aureus [2]) [µg/mL]	MIC (Staphylococcus aureus [3]) [µg/mL]	MIC [4] [µg/mL]	MIC [5] [µg/mL]	MIC [6] [µg/mL]	MIC (Staphylococcus aureus [7]) [µg/mL]	MIC (Staphylococcus aureus [8]) [µg/mL]
CC[C@H]1OC(=O)[C@H](C)C(=O)[C@H](C)[C@@H](O[C@@H]2O[C@H](C)[C@@H](OC(=O)NCCc3ccccc3)[C@H](N(C)C)[C@H]2O)[C@@](C)(OC)C[C@@H](C)/C(=N\O)[C@H](C)[C@H]2OC(=O)O[C@@]21C	1 (≈ 1.26 µM)	> 32	1 (≈ 1.26 µM)	> 32	0.5 (≈ 0.631 µM)	2 (≈ 2.53 µM)	1 (≈ 1.26 µM)	> 32
CC[C@H]1OC(=O)[C@H](C)C(=O)[C@H](C)[C@@H](O[C@@H]2O[C@H](C)[C@@H](OC(=O)NCCc3ccccc3)[C@H](N(C)C)[C@H]2O)[C@@](C)(OC)C[C@@H](C)/C(=N\OC(=O)NCCc2ccccc2)[C@H](C)[C@H]2OC(=O)O[C@@]21C	> 32	> 32	> 32	> 32	> 32	> 32	> 32	> 32
CC[C@H]1OC(=O)[C@H](C)C(=O)[C@H](C)[C@@H](O[C@@H]2O[C@H](C)[C@@H](OC(=O)Nc3ccc(C(F)(F)F)cc3)[C@H](N(C)C)[C@H]2O)[C@@](C)(OC)C[C@@H](C)/C(=N\O)[C@H](C)[C@H]2OC(=O)O[C@@]21C	> 32	> 32	> 32	> 32	32 (≈ 38.5 µM)	> 32	> 32	> 32
CC[C@H]1OC(=O)[C@H](C)C(=O)[C@H](C)[C@@H](O[C@@H]2O[C@H](C)[C@@H](OC(=O)NC3CCCCC3)[C@H](N(C)C)[C@H]2O)[C@@](C)(OC)C[C@@H](C)/C(=N\OC(=O)NC2CCCCC2)[C@H](C)[C@H]2OC(=O)O[C@@]21C	> 32	> 32	> 32	> 32	32 (≈ 35.8 µM)	> 32	32 (≈ 35.8 µM)	> 32
CCCCCNC(=O)O/N=C1\[C@H](C)C[C@](C)(OC)[C@H](O[C@@H]2O[C@H](C)[C@@H](OC(=O)NCCCCC)[C@H](N(C)C)[C@H]2O)[C@@H](C)C(=O)[C@@H](C)C(=O)O[C@H](CC)[C@@]2(C)OC(=O)O[C@@H]2[C@H]1C	> 64	> 64	> 64	> 64	> 64	> 64	> 64	> 64
CC[C@H]1OC(=O)[C@H](C)C(=O)[C@H](C)[C@@H](O[C@@H]2O[C@H](C)[C@@H](OC(=O)NCCCl)[C@H](N(C)C)[C@H]2O)[C@@](C)(OC)C[C@@H](C)/C(=N\OC(=O)NCCCl)[C@H](C)[C@H]2OC(=O)O[C@@]21C	> 32	> 32	> 32	> 32	> 32	> 32	> 32	> 32
CC[C@H]1OC(=O)[C@H](C)C(=O)[C@H](C)[C@@H](O[C@@H]2O[C@H](C)[C@@H](O)[C@H](N(C)C)[C@H]2O)[C@@](C)(OC)C[C@@H](C)/C(=N\O)[C@H](C)[C@H]2OC(=O)O[C@@]21C	> 64	> 64	2 (≈ 3.1 µM)	> 64	2 (≈ 3.1 µM)	2 (≈ 3.1 µM)	2 (≈ 3.1 µM)	> 64
CC[C@H]1OC(=O)[C@H](C)[C@@H](O[C@H]2C[C@@](C)(OC)[C@@H](O)[C@H](C)O2)[C@H](C)[C@@H](O[C@@H]2O[C@H](C)C[C@H](N(C)C)[C@H]2O)[C@](C)(OC)C[C@@H](C)C(=O)[C@H](C)[C@@H](O)[C@]1(C)O [CLARITHROMYCIN]	0.5 (≈ 0.668 µM)	> 64	0.06 (≈ 0.0802 µM)	> 64	0.06 (≈ 0.0802 µM)	4 (≈ 5.35 µM)	0.06 (≈ 0.0802 µM)	> 64
CC[C@H]1OC(=O)[C@H](C)C(=O)[C@H](C)[C@@H](O[C@@H]2O[C@H](C)C[C@H](N(C)C)[C@H]2O)[C@](C)(OC)C[C@@H](C)C(=O)[C@H](C)[C@H]2N(CCCCn3cnc(-c4cccnc4)c3)C(=O)O[C@]12C [TELITHROMYCIN]	2 (≈ 2.46 µM)	> 32	0.5 (≈ 0.616 µM)	32 (≈ 39.4 µM)	0.06 (≈ 0.0739 µM)	0.06 (≈ 0.0739 µM)	0.5 (≈ 0.616 µM)	> 32
